# Measured values pooled from the literature.
# Compare with care: the assays were run in different laboratories.
# Target: Myotonin-protein kinase (DMPK, Homo sapiens, UniProt Q09013)
# Residues used in one study (Q09013 1-629): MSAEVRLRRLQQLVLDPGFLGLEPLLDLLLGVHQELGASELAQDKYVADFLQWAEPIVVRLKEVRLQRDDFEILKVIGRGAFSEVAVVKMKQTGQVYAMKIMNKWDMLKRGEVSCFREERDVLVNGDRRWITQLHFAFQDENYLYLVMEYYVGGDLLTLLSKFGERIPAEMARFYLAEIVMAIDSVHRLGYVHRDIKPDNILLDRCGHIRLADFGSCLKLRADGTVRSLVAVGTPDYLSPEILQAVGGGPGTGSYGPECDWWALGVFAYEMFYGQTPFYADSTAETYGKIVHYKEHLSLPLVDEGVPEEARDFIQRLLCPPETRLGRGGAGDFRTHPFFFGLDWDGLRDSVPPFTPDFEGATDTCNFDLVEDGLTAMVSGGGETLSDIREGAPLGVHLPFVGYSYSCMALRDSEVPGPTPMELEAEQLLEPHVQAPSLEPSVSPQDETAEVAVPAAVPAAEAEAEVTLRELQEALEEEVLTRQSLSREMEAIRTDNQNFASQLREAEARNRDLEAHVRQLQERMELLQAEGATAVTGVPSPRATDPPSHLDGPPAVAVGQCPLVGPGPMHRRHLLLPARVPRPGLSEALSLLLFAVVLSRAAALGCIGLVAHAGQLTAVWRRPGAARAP
Compound,test,setting,measurement,value
CCCCC(=O)Nc1ccc(-c2ccc3ncn(CCC)c(=O)c3c2)cn1,"binding, competition with immobilised ligand",0.5 µM,remaining binding,83%
COc1ccc2oc(-c3ccc4nc(N)oc4c3)c/c(=N\c3ccccc3NC(=O)CCN)c2c1,binding,1 µM,remaining binding,102%
Cc1ccc(NC(=O)c2ccnc(C(F)(F)F)c2)cc1-c1cc(OCCO)nc(N2CCOCC2)c1,"binding, competition with immobilised ligand",1 µM,remaining binding,100%
C=CC(=O)N1CCC([C@@H]2CCNc3c(C(N)=O)c(-c4ccc(Oc5ccccc5)cc4)nn32)CC1,"enzyme activity, inhibitor",1 µM,inhibition,10%
CC(C)S(=O)(=O)c1ccc2nccc(Nc3ccc4sc(C5CCCC5)nc4c3)c2c1,"enzyme activity, inhibitor",1 µM,activity vs control,80%
COc1ccc2[nH]c3c4[nH]c5ccc(OC)cc5c4c4c(c3c2c1)C(=O)NC4=O,"binding, competition with immobilised ligand",1 µM,remaining binding,56%
C1=C/COCc2cc(ccc2OCCN2CCCC2)Nc2nccc(n2)-c2cccc(c2)COC/1,binding,0.1 µM,remaining binding,100%
C=CC(=O)N1CCC[C@@H](n2nc(-c3ccc(Oc4ccccc4)cc3)c3c(N)ncnc32)C1,"enzyme activity, inhibitor",1 µM,inhibition,1%
